Experimental data as given in ChEMBL document CHEMBL3352261, “Discovery of inhibitors of the mitotic kinase TTK based on N-(3-(3-sulfamoylphenyl)-1H-indazol-5-yl)-acetamides and carboxamides” (Bioorg Med Chem, 2014).
The source made the active and inactive calls. The rule behind the calls is not given here.

Columns and labels:
[1] = molecular target: Receptor-type tyrosine-protein kinase FLT3 (Homo sapiens) (UniProt P36888); test: Inhibition of FLT3 (unknown origin) by FRET-based homogenous assay
[2] = Cell cycle arrest in human HCT116 cells at 500 to 2500 nM after 2 days by flow cytometry; type: functional, cell-based; settings: HCT-116
[3] = molecular target: T1, Dual specificity protein kinase TTK (Homo sapiens, UniProt P33981); test: Inhibition of GST-fused full length human TTK compound pre-incubated for 15 mins prior ATP addition by MBP-based assay
T1 sequence (P33981 whole entry): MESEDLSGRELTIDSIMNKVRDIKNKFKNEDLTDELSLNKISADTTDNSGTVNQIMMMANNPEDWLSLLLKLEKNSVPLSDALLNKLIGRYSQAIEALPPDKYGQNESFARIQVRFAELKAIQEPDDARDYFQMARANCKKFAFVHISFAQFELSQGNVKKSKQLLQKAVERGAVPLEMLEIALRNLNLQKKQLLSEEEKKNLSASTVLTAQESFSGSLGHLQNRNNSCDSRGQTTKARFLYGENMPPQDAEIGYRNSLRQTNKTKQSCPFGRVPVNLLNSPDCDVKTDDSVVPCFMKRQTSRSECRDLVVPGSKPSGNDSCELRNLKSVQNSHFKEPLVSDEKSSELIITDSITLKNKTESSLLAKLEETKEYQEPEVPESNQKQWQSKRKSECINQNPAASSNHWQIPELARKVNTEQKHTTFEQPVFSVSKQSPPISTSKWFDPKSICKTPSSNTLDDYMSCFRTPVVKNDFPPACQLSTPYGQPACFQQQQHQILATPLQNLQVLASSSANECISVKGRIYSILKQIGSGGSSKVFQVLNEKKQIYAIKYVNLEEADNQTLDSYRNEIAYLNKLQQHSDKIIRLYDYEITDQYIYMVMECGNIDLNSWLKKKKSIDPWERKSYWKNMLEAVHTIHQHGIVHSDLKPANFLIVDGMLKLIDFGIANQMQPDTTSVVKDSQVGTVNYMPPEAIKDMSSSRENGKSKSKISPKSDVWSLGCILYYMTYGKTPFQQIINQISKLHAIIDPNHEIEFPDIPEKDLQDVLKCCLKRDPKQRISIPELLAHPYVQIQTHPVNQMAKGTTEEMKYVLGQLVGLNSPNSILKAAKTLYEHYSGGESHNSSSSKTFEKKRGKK

[4] = molecular target: T2, Serine/threonine-protein kinase PLK4 (Homo sapiens, UniProt O00444); test: Inhibition of GST-tagged human PLK4 (1-391 residues) phosphorylation by ELISA
T2 sequence (O00444 whole entry): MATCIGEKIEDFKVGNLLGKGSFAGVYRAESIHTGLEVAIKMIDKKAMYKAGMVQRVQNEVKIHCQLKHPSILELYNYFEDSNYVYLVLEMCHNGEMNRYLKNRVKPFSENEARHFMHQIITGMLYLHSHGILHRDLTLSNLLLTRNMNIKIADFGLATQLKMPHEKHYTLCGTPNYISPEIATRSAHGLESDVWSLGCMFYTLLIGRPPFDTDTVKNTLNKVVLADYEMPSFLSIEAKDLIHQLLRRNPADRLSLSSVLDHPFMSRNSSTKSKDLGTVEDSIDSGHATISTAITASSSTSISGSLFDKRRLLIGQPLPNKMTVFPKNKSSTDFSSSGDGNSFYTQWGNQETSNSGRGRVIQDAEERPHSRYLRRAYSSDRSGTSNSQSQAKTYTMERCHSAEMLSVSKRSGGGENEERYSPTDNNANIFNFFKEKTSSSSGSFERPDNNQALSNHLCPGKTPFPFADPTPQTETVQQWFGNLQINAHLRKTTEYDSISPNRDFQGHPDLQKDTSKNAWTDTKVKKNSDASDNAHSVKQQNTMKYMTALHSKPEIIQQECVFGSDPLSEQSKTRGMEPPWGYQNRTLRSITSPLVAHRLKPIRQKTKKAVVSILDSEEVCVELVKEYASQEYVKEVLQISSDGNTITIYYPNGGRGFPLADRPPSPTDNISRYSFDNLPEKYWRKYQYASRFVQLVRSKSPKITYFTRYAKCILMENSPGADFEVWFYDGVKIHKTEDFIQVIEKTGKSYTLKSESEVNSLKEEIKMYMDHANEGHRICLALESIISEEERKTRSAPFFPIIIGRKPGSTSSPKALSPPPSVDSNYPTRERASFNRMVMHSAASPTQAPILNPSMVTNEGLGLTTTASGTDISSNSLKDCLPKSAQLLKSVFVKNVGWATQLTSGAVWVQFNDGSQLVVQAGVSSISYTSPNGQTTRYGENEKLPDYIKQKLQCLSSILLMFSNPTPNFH

Aurora kinase B = Aurora kinase B (Homo sapiens, UniProt Q96GD4); test: Inhibition of Aurora B (unknown origin) by FRET-based homogenous assay
[5] = molecular target: Serine/threonine-protein kinase Chk2 (Homo sapiens, UniProt O96017); test: Inhibition of CHK2 (unknown origin) by FRET-based homogenous assay
Cytochrome P450 2C19 = Cytochrome P450 2C19 (Homo sapiens, UniProt P33261); test: Inhibition of CYP2C19 in supersomes (unknown origin) using MFC as substrate after 30 mins; type: ADME
Cytochrome P450 3A4 [6] = molecular target: T3, Cytochrome P450 3A4 (Homo sapiens, UniProt P08684); test: Inhibition of CYP3A4 in supersomes (unknown origin) using Dibenzylfluorescein as substrate after 10 mins; type: ADME
Cytochrome P450 3A4 [7] = molecular target: T3, Cytochrome P450 3A4; test: Inhibition of CYP3A4 in supersomes (unknown origin) using 7-benzyloxy-4-trifluoromethylcoumarin as substrate after 30 mins; type: ADME
Cytochrome P450 2C9 = Cytochrome P450 2C9 (Homo sapiens, UniProt P11712); test: Inhibition of CYP2C9 in supersomes (unknown origin) using MFC as substrate after 30 mins; type: ADME
Cytochrome P450 1A2 = molecular target: T4, Cytochrome P450 1A2 (Homo sapiens, UniProt P05177); test: Inhibition of CYP1A2 in supersomes (unknown origin) using CEC as substrate after 30 mins; type: ADME
T4 sequence (P05177 whole entry): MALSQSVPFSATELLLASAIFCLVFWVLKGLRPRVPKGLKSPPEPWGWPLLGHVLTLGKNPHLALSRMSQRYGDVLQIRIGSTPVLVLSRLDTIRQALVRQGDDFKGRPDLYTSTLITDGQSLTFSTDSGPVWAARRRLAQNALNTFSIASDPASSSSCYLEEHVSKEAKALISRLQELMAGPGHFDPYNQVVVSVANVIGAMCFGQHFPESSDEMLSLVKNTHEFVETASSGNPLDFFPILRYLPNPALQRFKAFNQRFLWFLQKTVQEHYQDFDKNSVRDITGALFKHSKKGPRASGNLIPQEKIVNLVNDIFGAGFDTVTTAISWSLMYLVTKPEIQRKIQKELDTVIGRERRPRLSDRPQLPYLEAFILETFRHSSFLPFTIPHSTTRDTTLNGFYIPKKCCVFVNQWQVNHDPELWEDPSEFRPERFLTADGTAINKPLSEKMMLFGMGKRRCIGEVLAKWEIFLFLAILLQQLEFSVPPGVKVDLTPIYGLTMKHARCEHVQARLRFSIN

Cytochrome P450 2D6 = Cytochrome P450 2D6 (Homo sapiens, UniProt P10635); test: Inhibition of CYP2D6 in supersomes (unknown origin) using AMMC as substrate after 30 mins; type: ADME
[8] = Permeability of the compound at pH 7.4 by PAMPA; type: ADME; settings: read-out: permeability
[9] = Solubility of the compound at pH 7.4; type: physicochemical; settings: buffer
[10] = molecular target: T1, Dual specificity protein kinase TTK; test: Inhibition of SUMO-tagged human TTK (1-275 residues) compound pre-incubated for 15 mins prior ATP addition by MBP-based assay
[11] = Growth inhibition of human HCT116 cells after 5 days by SRB assay; type: functional; settings: HCT-116, 120 h
[12] = Antitumor activity against human HCT116 cells xenografted in SCID mouse assessed as tumor growth inhibition at 15 mg/kg, ip qd for 5 days; type: functional; settings: HCT-116, ip, 120 h, route intraperitoneal, read-out: TGI
Procedure, shortened: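 HCT116 xenografts were grown in mice and dosed by the intraperitoneal route once daily. Tumor volume was tracked and compared with a negative-control arm, and the result was expressed as percent tumor growth inhibition. Body weight was monitored across all arms.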

T3 sequence (P08684 whole entry): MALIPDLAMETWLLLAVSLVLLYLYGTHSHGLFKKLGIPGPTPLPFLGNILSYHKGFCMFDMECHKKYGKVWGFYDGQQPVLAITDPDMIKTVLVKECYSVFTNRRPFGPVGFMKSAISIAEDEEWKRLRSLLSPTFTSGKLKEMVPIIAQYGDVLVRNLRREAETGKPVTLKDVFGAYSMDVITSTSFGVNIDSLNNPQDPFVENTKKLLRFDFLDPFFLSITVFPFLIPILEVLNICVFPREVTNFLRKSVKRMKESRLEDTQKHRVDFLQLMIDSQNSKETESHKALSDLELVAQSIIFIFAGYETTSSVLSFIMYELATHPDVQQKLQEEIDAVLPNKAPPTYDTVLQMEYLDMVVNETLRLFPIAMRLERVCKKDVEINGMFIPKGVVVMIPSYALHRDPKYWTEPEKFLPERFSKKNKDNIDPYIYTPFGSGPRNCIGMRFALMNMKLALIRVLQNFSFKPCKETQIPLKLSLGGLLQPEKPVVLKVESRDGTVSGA
Chain of Serine/threonine-protein kinase Chk2 (O96017 whole entry): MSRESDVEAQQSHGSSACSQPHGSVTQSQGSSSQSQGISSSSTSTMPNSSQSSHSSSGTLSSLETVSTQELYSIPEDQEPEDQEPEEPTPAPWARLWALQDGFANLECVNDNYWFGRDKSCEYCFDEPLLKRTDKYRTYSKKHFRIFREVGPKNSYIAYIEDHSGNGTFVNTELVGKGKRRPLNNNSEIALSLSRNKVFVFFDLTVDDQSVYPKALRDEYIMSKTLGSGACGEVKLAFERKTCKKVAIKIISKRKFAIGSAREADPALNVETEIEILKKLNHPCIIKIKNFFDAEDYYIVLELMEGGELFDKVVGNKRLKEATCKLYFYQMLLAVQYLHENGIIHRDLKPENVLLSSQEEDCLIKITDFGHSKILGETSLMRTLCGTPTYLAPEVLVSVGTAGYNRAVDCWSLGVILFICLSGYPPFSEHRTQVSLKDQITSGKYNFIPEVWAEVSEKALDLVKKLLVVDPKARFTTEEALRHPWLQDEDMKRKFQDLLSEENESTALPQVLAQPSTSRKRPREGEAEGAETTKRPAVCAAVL
Chain of Cytochrome P450 2D6 (P10635 whole entry): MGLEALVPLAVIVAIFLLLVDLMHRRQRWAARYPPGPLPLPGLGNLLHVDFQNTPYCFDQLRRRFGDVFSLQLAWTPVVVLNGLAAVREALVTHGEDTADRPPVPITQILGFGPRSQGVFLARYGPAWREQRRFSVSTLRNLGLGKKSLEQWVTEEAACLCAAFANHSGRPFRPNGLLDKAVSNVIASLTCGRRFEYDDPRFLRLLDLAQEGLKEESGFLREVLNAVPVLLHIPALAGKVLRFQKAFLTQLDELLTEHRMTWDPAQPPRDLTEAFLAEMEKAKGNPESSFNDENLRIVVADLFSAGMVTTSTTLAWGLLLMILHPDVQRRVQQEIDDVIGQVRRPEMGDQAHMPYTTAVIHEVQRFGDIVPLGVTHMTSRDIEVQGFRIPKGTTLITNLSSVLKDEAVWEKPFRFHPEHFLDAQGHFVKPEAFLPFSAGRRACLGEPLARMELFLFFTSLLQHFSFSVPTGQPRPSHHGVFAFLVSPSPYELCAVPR
Chain of Cytochrome P450 2C19 (P33261 whole entry): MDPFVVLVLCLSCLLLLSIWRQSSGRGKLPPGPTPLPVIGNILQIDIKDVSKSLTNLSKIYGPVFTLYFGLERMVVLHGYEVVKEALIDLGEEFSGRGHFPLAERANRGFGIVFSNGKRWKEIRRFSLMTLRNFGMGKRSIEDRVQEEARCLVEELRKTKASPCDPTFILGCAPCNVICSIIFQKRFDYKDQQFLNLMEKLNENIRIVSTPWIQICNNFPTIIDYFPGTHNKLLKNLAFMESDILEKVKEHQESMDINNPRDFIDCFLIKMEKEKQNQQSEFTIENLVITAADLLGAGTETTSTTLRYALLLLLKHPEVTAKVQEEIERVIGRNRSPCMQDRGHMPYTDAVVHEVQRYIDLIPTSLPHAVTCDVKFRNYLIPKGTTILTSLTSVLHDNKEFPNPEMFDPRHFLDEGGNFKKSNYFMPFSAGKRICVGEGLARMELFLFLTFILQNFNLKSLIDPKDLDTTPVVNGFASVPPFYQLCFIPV
Chain of Receptor-type tyrosine-protein kinase FLT3 (Homo sapiens) (P36888 whole entry): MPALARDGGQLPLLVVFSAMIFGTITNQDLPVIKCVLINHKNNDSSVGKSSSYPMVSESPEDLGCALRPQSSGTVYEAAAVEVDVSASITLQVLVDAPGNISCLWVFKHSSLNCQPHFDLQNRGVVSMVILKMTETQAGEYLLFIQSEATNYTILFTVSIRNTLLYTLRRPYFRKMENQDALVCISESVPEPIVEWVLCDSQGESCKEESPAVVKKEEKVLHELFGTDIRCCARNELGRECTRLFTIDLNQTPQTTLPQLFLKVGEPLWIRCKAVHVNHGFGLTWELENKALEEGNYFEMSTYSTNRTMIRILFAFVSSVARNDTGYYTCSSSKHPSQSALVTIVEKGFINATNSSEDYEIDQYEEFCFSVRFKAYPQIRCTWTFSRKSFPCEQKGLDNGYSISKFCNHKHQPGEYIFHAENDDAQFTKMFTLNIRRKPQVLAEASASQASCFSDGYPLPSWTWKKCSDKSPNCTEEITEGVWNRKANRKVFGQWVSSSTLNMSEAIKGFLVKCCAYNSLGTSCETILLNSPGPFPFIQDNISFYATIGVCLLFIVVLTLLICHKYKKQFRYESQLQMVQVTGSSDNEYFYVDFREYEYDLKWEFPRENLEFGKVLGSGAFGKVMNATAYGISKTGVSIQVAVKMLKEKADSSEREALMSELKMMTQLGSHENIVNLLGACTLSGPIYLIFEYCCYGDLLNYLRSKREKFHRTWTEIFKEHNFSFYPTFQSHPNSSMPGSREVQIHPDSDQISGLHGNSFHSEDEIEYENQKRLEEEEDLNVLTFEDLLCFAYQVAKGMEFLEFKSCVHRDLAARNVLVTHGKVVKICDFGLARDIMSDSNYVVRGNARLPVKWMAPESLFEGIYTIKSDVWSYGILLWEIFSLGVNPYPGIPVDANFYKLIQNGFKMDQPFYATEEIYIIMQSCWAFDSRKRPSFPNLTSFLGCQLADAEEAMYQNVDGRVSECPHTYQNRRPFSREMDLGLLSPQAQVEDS
Chain of Cytochrome P450 2C9 (P11712 whole entry): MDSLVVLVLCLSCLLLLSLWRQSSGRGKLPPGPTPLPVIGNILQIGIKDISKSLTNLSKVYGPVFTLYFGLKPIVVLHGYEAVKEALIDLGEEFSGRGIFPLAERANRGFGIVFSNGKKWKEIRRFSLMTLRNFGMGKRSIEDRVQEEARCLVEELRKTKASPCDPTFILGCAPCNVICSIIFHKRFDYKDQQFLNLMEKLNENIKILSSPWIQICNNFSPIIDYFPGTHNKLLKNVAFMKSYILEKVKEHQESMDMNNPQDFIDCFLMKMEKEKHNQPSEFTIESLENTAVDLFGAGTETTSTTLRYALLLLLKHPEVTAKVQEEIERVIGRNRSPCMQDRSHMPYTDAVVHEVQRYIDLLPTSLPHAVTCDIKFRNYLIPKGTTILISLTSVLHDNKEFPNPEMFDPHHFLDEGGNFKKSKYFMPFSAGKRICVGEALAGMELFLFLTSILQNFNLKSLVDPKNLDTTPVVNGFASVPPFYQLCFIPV
Chain of Aurora kinase B (Q96GD4 whole entry): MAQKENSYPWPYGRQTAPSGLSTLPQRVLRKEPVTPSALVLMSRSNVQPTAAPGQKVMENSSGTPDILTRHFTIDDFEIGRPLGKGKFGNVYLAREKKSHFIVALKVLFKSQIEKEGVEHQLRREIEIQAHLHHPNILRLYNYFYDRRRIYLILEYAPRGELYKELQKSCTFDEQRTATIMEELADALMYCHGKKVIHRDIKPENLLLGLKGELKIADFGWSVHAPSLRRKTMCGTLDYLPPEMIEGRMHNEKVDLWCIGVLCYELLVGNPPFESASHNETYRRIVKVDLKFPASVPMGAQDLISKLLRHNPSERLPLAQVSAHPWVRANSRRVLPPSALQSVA

c1ccc(-c2[nH]nc3ccccc23)cc1
inhibition [1]: inactive | Activity [2]: inactive | IC50 [3]: 12000 nM

CCc1cccc(CC)c1NC(=O)Nc1ccc2[nH]nc(-c3cccc(S(N)(=O)=O)c3)c2c1
IC50 [4]: 130 nM | IC50 (Aurora kinase B): 2400 nM | IC50 [5]: 410 nM | IC50 (Cytochrome P450 2C19): > 1000 nM | IC50 (Cytochrome P450 3A4 [6]): 10000 nM | IC50 (Cytochrome P450 3A4 [7]): 1000 nM | IC50 (Cytochrome P450 2C9): 1700 nM | IC50 (Cytochrome P450 1A2): > 10000 nM | IC50 (Cytochrome P450 2D6): > 10000 nM | Papp [8]: < 21 ×10⁻⁶ cm/s | solubility [9]: < 0.1 µg/mL | IC50 [10]: 3.5 nM | GI50 [11]: > 50000 nM

NS(=O)(=O)c1cccc(-c2n[nH]c3ccc(C(=O)N[C@H]4CCc5ccccc54)cc23)c1
Activity [2]: inactive

O=c1[nH]cc(F)c(=O)[nH]1 [FLUOROURACIL]
inhibition in vivo at 15 mg/kg [12]: 46%
